This note sets out measurements from PubChem BioAssay AID602138 (Broad Institute, 2011).

The source made the active and inactive calls. How the calls were made is not given here.

The experiment is described as follows: HDL-directed efflux in C384S receptor cells – cell-based, ldlA CHO, [3H]cholesterol, dry powder, mechanism study for SR-BI HDL uptake inhibitor project, dose response (AID 602138). Particulars: ldlA CHO cells mSR-BI C384S, [3H]cholesterol efflux to HDL; at 25 µM (top of the series). The method in brief:
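System: ldlA CHO cells carrying mutant Cys384S SR-BI, [3H]cholesterol-prelabelled; medium: HEPES-buffered pH 7.4 assay medium with 0.5% fatty acid-free BSA; probe or stimulus: HDL, 100 µg/mL final; compound dosing: 0.5% DMSO with compound; incubation: 1 h compound pre-exposure at 37 °C, 2 h efflux; detection: scintillation counting, medium and lysate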

For the molecule `COCC(=O)N1CCc2cc(-c3csc(NC(=O)c4cc(OC)cc(OC)c4)n3)ccc21`, the efflux, lower = inhibition is 6.26% (active). As to `C[C@H](C(=O)NC1CCCC1)N(C(=O)Cn1nnc(-c2ccc3c(c2)OCO3)n1)C1CCCCC1`, the efflux, lower = inhibition was 5.73% (active).
